High-throughput results (PubChem BioAssay)
ABCB1 block – blocks JC-1 efflux by human ABCB1 transporter. P08183. CCRF-Adr cells, flow cytometry. inhibition, % at 6.6 µM. actives 0.067% (n = 190,000). AID 1326; in the data active means inhibition above about 40%;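 further: 0% = vehicle and 100% = reference inhibitor; higher value means more JC-1 retained so stronger ABCB1 efflux block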
EP2 modulator – EP2 receptor (human) modulation; EP2-expressing cells, cAMP HTRF FRET, PGE2 co-stimulation; AID 940; induction, % at 25 µM; actives 0.83% (n = 260,000);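 active means compounds whose cAMP rise, as percent of the full-agonist control response, exceeds 60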;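 further: rat C6 glioma line stably carrying human EP2 under a CMV promoter; the protocol text gives 20 µM as final concentration; 100% = response of wells given 1 µM PGE2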
ABCG2 inh – human ABCG2 inhibition, ABCB1 as counter-screen | Q9UNQ0 | IgMXP3 cells, JC-1 efflux, flow cytometry | inhibition, % at 6.6 µM | actives 0.1% (n = 190,000) | AID 1325;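 active means inhibition above 80%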;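 further: 0% = DMSO and 100% = nicardipine control wells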
Target sequence (Q9UNQ0 whole entry, looked up): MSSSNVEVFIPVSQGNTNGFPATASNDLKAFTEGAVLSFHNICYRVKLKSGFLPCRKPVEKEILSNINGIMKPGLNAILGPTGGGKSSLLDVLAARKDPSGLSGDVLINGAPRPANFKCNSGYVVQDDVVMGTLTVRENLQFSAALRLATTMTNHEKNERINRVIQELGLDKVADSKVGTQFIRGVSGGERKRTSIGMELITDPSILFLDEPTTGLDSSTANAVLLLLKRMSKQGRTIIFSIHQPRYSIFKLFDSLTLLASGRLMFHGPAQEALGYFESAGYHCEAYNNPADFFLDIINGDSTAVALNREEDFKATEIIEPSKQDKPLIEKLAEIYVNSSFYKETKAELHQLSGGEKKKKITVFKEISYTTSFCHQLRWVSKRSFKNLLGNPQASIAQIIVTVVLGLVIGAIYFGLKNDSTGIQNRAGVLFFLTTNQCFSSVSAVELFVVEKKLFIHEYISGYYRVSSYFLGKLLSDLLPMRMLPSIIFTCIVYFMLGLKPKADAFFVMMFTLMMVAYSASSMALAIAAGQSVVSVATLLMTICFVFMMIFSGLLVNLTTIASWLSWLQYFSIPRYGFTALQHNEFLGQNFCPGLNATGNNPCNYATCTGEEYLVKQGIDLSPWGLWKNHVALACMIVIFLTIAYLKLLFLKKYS
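Times: 10 min at 25 °C | Test system: Two drug-resistant human cell lines, ABCG2 and ABCB1 | Quantity: 3 million cells/mL final, two lines in 1:1 ratio | Signal: Flow cytometry, 530 nm JC-1 signal | Dosing: Compound at 6.6 µM | Controls: Nicardipine and DMSO wells | Reagent: JC-1 as fluorescent efflux pump substrate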
RBBP9 inhibitor – inhibitors of human serine hydrolase RBBP9. inhibition, % at 7.94 µM. actives 0.2% (n = 220,000). recombinant RBBP9, FP-Rh probe fluorescence polarization;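 active means inhibition above the campaign mean of all tested compounds plus 3 SD, cut at about 14% in these data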;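 further: plate controls were DMSO wells with RBBP9 for no effect and wells lacking RBBP9 protein for full effect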
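Measured by – fluorescence polarization · Test system – RBBP9 protein · Input – 2.5 µM RBBP9 dispensing solution, before mixing · Measure – percent inhibition from mP, scaled between DMSO and no-protein wells · Benchmarks – DMSO-treated enzyme wells and wells lacking RBBP9 · Times – preincubation 30 min plus labeling 45 min at 25 °C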
PGE2 EP2 inh – inhibitors of human EP2 prostaglandin E2 receptor; P43116; C6 glioma cells expressing human EP2, cAMP TR-FRET; cells stimulated with saturating PGE2; inhibition, % at 25 µM; actives 0.52% (n = 260,000);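 active means percent inhibition above 40 after rounding to a whole number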;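 further: rat C6 glioma host cells with rolipram phosphodiesterase inhibitor present; the protocol text gives 20 µM as final concentration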
Numbers without * were called inactive; · = not tested or not shown. A selection: hits, their analogues and other compounds. The true share with any hit is near 1.5%.

SMILES	ABCB1 block	EP2 modulator	ABCG2 inh	RBBP9 inhibitor	PGE2 EP2 inh
O=C(c1ccccc1)N1C(=O)C(c2ccccc2)Oc2ccccc21 (configuration not stated)	·	81*	·	-14	11
Cc1ccc(C)n1-c1ccc(-c2nnc3n2CCCCC3)s1	2	28	11	2	59*
O=C(CCc1ccccc1)N1CCCC(c2noc(-c3ccccn3)n2)C1 (configuration not stated)	·	-42	·	·	2
O=C(NCCN1CCNCC1)C(=O)NCc1ccccc1	·	12	·	·	13
COc1ccc(CN(C)CC(=O)Nc2ccccc2-c2ccccc2)c(OC)c1	1	13	1	-6	1
CCN(CC)C(=O)c1sc(NC(=O)c2ccccc2OC)c(C#N)c1C	·	48	·	·	11
CCN(CC)S(=O)(=O)c1ccc(Cl)c(NC(=O)c2cc(Cl)cc(Cl)c2)c1	1	9	4	-4	7
Cc1cc[nH]c(=O)c1NCc1cc2c(C)nn(-c3ccccc3)c2[nH]c1=O	·	-71	·	·	46*
CCn1c(SCC#N)nnc1-c1ccc(Cl)cc1	·	-4	·	·	6
OC1(c2ccccc2)CCN(Cc2ccccc2)CC1	1	-17	1	-3	2
COc1ccc(C(=O)/C=C2/Sc3cc4c(cc3N2C)OCO4)cc1	0	28	2	-6	77*
COc1cccc(CN2CCN(C(=O)c3ccc(Cn4cccn4)o3)[C@@H](C)C2)c1	·	-39	·	·	·
Oc1cc(O)c2c(c1)O[C@@H](c1ccc(O)c(O)c1)[C@H](O[C@@]1(c3cc(O)c(O)c(O)c3)Oc3cc(O)cc(O)c3[C@H](O)[C@H]1O)C2	·	12	·	·	57*
Cc1ccc(C)c2[nH]c(=O)c(CN(Cc3ccco3)Cc3nnnn3C3CCCCC3)cc12	·	72*	·	·	7
CCOC(=O)c1cc(OC(=O)c2ccccc2)n(-c2ccccc2)n1	-3	62*	-2	-9	9
O=C1C=CC(=O)N1c1ccc(OC(F)F)cc1	1	-62	-3	-6	109*
CCOc1ccc(OCc2ccc(C(=O)N3CCCC3)o2)cc1	41*	17	7	2	9
CCOc1ccccc1NC(=O)CSc1nc(Cc2ccccc2)nc2ccccc12	·	79*	·	·	10
Cc1cc(C)n(Cc2ccc(Cl)cc2Cl)c(=O)c1S(=O)(=O)c1ccccc1	-3	62*	-2	-4	10
COc1ccc2[nH]c(=O)c(CN(Cc3cccs3)C(c3nnnn3C(C)(C)C)C(C)C)cc2c1 (configuration not stated)	·	69*	·	·	14
Nc1cc(N)nc(SCc2c(Cl)cccc2Cl)n1	·	-37	·	·	7
CCCn1c(O)c(N=Nc2ccc3ccccc3n2)c2ccccc21	1	31	-1	0	4
CCOc1ccc2[nH]c(C(=O)NC3CCCOC3)c(C)c2c1 (configuration not stated)	·	-82	·	·	4
COc1ccc(CN(Cc2[nH]c3ccccc3c2C)CC2CCCO2)c(OC)c1OC (configuration not stated)	·	-14	·	·	1
Cc1ccc(NC(=O)c2cc(N3C(=O)C=CC3=O)ccc2N2CCOCC2)cc1	0	-72	0	-6	118*
SMILES	ABCB1 block	EP2 modulator	ABCG2 inh	RBBP9 inhibitor	PGE2 EP2 inh
Cc1cccc(-n2c(=S)[nH]c3nc4c(cc3c2=O)COC(C)(C)C4)c1	·	-7	·	3	11
O=C(c1cc(-c2ccco2)[nH]n1)N1CCCCC1c1nc2ccccc2[nH]1 (configuration not stated)	·	-89	·	·	·
COCCn1c(SCC#N)nnc1-c1ccc(OC)cc1	1	24	5	-4	123*
COc1ccc(NC(=O)CSc2nc(N)c3cc4c(nc3n2)CC(C)(C)OC4)cc1	·	-7	·	-8	4
CN(CCc1ccccn1)c1ccc2c(c1)Cc1ccccc1-2	·	-57	·	·	52*
COc1ccc2c(c1)Cc1cc(N=[N+]([O-])c3ccc4c(c3)Cc3cc(OC)ccc3-4)ccc1-2	·	-80	·	·	114*
C=CCN(C(=O)c1ccccn1)C(C(=O)NCc1ccccc1)c1cccnc1 (configuration not stated)	·	8	·	·	13
COc1cc(/C=N/NC(=O)CSc2cc(C)c(Br)cc2C)ccc1O	0	-33	0	-7	41*
C[C@@]12C[C@H](O)[C@@H]3[C@H](CCC4=CC(=O)CC[C@]43C)[C@H]1CC[C@H]2c1csc(N)n1	·	-24	·	·	66*
COC(=O)[C@H]1[C@@H]2C[C@H]3c4[nH]c5ccccc5c4CCN3C[C@H]2CC[C@@H]1O	·	10	·	·	41*
CCOc1ccc2ccc(OCC)c(C3C(C#N)=C(N)Oc4n[nH]c(C)c43)c2c1 (configuration not stated)	·	-18	·	·	4
O=C1CN2CCN(CC2)CC(=O)Nc2ccc(cc2)S(=O)(=O)c2ccc(cc2)NC(=O)CN2CCN(CC2)CC(=O)Nc2ccc(cc2)S(=O)(=O)c2ccc(cc2)N1	·	13	·	·	51*
CCCSc1cc(N2CCCC2)nc(-c2ccccc2)n1	-3	49	1	-9	1
Cc1cccc(Oc2nc(-c3ccccn3)nc3ccccc23)c1	·	47	·	-12	13
O=C(NC(=S)NCCN1CCOCC1)c1ccccc1Cl	0	64*	1	-3	7
COC(=O)c1sc(-c2cccs2)cc1NC(=O)/C=C/C(=O)O	·	-110	·	-10	63*
CCn1c(N2CCN(Cc3ccccc3)CC2)nc2c1c(=O)[nH]c(=O)n2C	·	-22	·	·	13
CCCSc1nc2sc3c(c2c(=O)n1C)CCCC3	·	65*	·	·	11
CN(C1=C(NC(=O)c2ccccc2)C(=O)c2ccccc2C1=O)C1CCS(=O)(=O)C1 (configuration not stated)	3	-59	11	0	44*
Fc1cccc(Oc2nc3ccccc3n3cccc23)c1	0	62*	3	-9	14
O=c1n(Cc2ccccc2)c2cc(Cl)cnc2n1Cc1ccccc1	0	62*	0	-9	19
O=C(C[C@@H]1C=Cc2ccccc2N1C(=O)c1ccccc1)c1ccccc1	·	38	·	·	59*
CCN(CC)S(=O)(=O)c1csc(C(=O)Nc2cccc(O)c2)c1	·	-32	·	·	6
O=C(O)[C@H]1CCCC[C@@H]1c1c2ccc(=O)c(O)c-2oc2c(O)c(O)ccc12	·	-17	·	·	42*
CCOc1ccccc1NC(=O)CSc1nnnn1-c1ccc(C)c(C)c1	·	-8	·	·	5
SMILES	ABCB1 block	EP2 modulator	ABCG2 inh	RBBP9 inhibitor	PGE2 EP2 inh
Oc1cccc(/C=N/NC(=S)Nc2cccnc2)c1O	-1	-25	-11	-4	9
CC(=O)C1=C(C)NC(SCC(=O)c2ccc(-c3ccccc3)cc2)=C(C#N)C1c1cccnc1 (configuration not stated)	3	-22	4	-10	49*
CC1CCN(C(=O)CSc2nc3c(c(=O)n(C)c(=O)n3C)n2Cc2ccc(F)cc2)CC1	·	-10	·	·	12
CCC(C(=O)Nc1ccccc1)c1ccccc1 (configuration not stated)	·	-12	173*	-6	10
Oc1ccc(/C=C/c2nc(-c3ccccc3O)n(-c3ccccc3)n2)cc1	0	65*	0	-8	13
Cc1cccc(NC2=C(NCCO)C(=O)c3ccccc3C2=O)c1	3	23	2	-4	9
